For data set [1], the system named is Escherichia coli. Kind of data set: Antimicrobial activity against Escherichia coli HN1157/pHSG576oxa7 assessed as minimal drug concentration. The class given is functional. In short, it runs like this: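 The inoculum was grown overnight in modified LB broth with 10 μg/ml chloramphenicol to keep the plasmid, diluted to OD660 0.1 and streaked across the gradient. Plates were read after overnight incubation at 30°C.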

The nature of data set [2]: Lipophilicity, log P of the compound. The class given is physicochemical. Particulars: octanol/water.
Data set [3] deals with Escherichia coli. Kind of data set: Antimicrobial activity against Escherichia coli HN1157/pHSG576oxa7. Type of data set: functional.
A short description of data set [4]: Permeability across Escherichia coli HN1157/pHSG576oxa7 assessed as permeability coefficient in presence of proton uncoupler carbonyl cyanide meta-chlorophenylhydrazone. Particulars: not told, read-out: permeability. Type of data set: ADME, organism-based.
The test system of data set [5] is Escherichia coli. To be noted: HN1157.
Substrate in data set [6]: Cc1onc(-c2c(Cl)cccc2Cl)c1C(=O)N[C@@H]1C(=O)N2[C@@H]1SC(C)(C)[C@@H]2C(=O)O
Kind of data set: (§1) Activity at Escherichia coli isolate 7181 beta-lactamase OXA-7. In short, it runs like this:
(§2)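 Crude sonicates of E. coli HN1157 carrying low-copy pHSG576oxa7, grown 14 h at 30°C in modified LB with 10 μg/ml chloramphenicol (plus 0.1% glucose for some substrates). Extract equals OD600 0.025 cells (9.38 μg dry weight/ml) in 50 mM potassium phosphate, pH 7.0, 5 mM MgCl2. Penicillin hydrolysis stopped with TCA at 2 min. Microiodometric OD592 read after 30 min, minus a zero-time TCA blank. Km and Vmax expressed per mg cell dry weight.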

Substrate in data set [7]: CC1(C)S[C@@H]2[C@H](NC(=O)[C@H](NC(=O)N3CCN(S(C)(=O)=O)C3=O)c3ccccc3)C(=O)N2[C@H]1C(=O)O
The description is as §1. In short, it runs like this: as §2

Substrate in data set [8]: CC1(C)S[C@@H]2[C@H](NC(=O)COc3ccccc3)C(=O)N2[C@H]1C(=O)O
Described as §1. In outline:
as §2

Substrate in data set [9]: CC1(C)S[C@@H]2[C@H](NC(=O)[C@H](NC(=O)N3CCNC3=O)c3ccccc3)C(=O)N2[C@H]1C(=O)O
Described as §1. In short, it runs like this:
as §2

Substrate in data set [10]: Cc1onc(-c2ccccc2)c1C(=O)N[C@@H]1C(=O)N2[C@@H]1SC(C)(C)[C@@H]2C(=O)O
The description is as §1. In outline: as §2

Substrate in data set [11]: CCN1CCN(C(=O)N[C@@H](C(=O)N[C@@H]2C(=O)N3[C@@H]2SC(C)(C)[C@@H]3C(=O)O)c2ccccc2)C(=O)C1=O
Described as §1. In short, it runs like this:
as §2

Substrate in data set [12]: Cc1onc(-c2ccccc2Cl)c1C(=O)N[C@@H]1C(=O)N2[C@@H]1SC(C)(C)[C@@H]2C(=O)O
The data set is described as §1. In short, it runs like this: as §2

≈ marks a conversion by molar mass, not a printed value.

In general, logP refers to a log measure of how a compound divides between an organic and an aqueous phase. Read a high logP as higher lipophilicity. A word on the MIC: it is the smallest concentration in the dilution series that meets the test's criterion for growth inhibition. On to `CC1(C)S[C@@H]2[C@H](NC(=O)[C@H](N)c3ccccc3)C(=O)N2[C@H]1C(=O)O` [AMPICILLIN], for which the Activity in the data set on Escherichia coli [1] came to 2.9 µM. The molecule further showed a logP in data set [2] of -1.03. In addition, 39 µg/mL (≈ 112 µM) was the least that counted as inhibitory against Escherichia coli [3] (MIC).

Turning to `CC1(C)S[C@@H]2[C@H](NC(=O)[C@H](NC(=O)N3CCNC3=O)c3ccccc3)C(=O)N2[C@H]1C(=O)O` [AZLOCILLIN], the Papp in data set [4] came to 40 ×10⁻⁶ cm/s. Also, the Activity in the data set with Escherichia coli [1] stood at 1.3 µM. The K0.5 with Escherichia coli [5] was determined as 1.06 µM. In addition, in data set [2], the logP was determined as 0.71. In the data set with Escherichia coli [3], this molecule showed an MIC of 44 µg/mL (≈ 95.3 µM).

With `Cc1onc(-c2ccccc2Cl)c1C(=O)N[C@@H]1C(=O)N2[C@@H]1SC(C)(C)[C@@H]2C(=O)O` [CLOXACILLIN], the Papp in data set [4] stood at 60 ×10⁻⁶ cm/s. The Activity in the data set on Escherichia coli [1] came to 11 µM. This molecule returned a K0.5 with Escherichia coli [5] of 0.91 µM. Moreover, the logP in [2] turned out to be 2.8. This molecule returned an MIC in the data set on Escherichia coli [3] of 295 µg/mL (≈ 677 µM).

Consider `Cc1onc(-c2c(Cl)cccc2Cl)c1C(=O)N[C@@H]1C(=O)N2[C@@H]1SC(C)(C)[C@@H]2C(=O)O` [DICLOXACILLIN], for which the Papp in data set [4] came to 60 ×10⁻⁶ cm/s. For the same molecule, the Activity with Escherichia coli [1] stood at 39 µM. The molecule further displayed a K0.5 in the data set on Escherichia coli [5] of 0.53 µM. In [2], this molecule gave a logP of 3.4. The molecule further returned an MIC with Escherichia coli [3] of 560 µg/mL (≈ 1190 µM).

For `CC1(C)S[C@@H]2[C@H](NC(=O)[C@H](NC(=O)N3CCN(S(C)(=O)=O)C3=O)c3ccccc3)C(=O)N2[C@H]1C(=O)O` [MEZLOCILLIN], the Papp in [4] came to 50 ×10⁻⁶ cm/s. Besides, the Activity in the data set with Escherichia coli [1] was found to be 1.1 µM. In the data set with Escherichia coli [5], this molecule showed a K0.5 of 1.08 µM. Besides, the logP in data set [2] was found to be 0.67. In the data set with Escherichia coli [3], this molecule showed an MIC of 30 µg/mL (≈ 55.6 µM).

Consider `Cc1onc(-c2ccccc2)c1C(=O)N[C@@H]1C(=O)N2[C@@H]1SC(C)(C)[C@@H]2C(=O)O` [OXACILLIN], for which the Papp in data set [4] worked out at 60 ×10⁻⁶ cm/s. The Activity with Escherichia coli [1] stood at 12 µM. The molecule further displayed a K0.5 in the data set with Escherichia coli [5] of 0.97 µM. For the same molecule, the logP in data set [2] is 2.1. In the data set on Escherichia coli [3], 282 µg/mL (≈ 702 µM) was the least that counted as inhibitory (MIC).

`CC1(C)S[C@@H]2[C@H](NC(=O)COc3ccccc3)C(=O)N2[C@H]1C(=O)O` [PENICILLIN V]: in [4], the Papp came out at 70 ×10⁻⁶ cm/s. For the same molecule, the Activity with Escherichia coli [1] came to 33 µM. This molecule also had a K0.5 with Escherichia coli [5] of 0.82 µM. In addition, the logP in data set [2] worked out at 1.54. The molecule further yielded an MIC against Escherichia coli [3] of 178 µg/mL (≈ 508 µM).

As for `CCN1CCN(C(=O)N[C@@H](C(=O)N[C@@H]2C(=O)N3[C@@H]2SC(C)(C)[C@@H]3C(=O)O)c2ccccc2)C(=O)C1=O` [PIPERACILLIN], the Papp in data set [4] was 30 ×10⁻⁶ cm/s. In the data set with Escherichia coli [1], the Activity is 1.2 µM. For the same molecule, the K0.5 with Escherichia coli [5] turned out to be 1.06 µM. Moreover, the logP in data set [2] was 0.45. Besides, the MIC in the data set with Escherichia coli [3] came to 46 µg/mL (≈ 88.9 µM).

B1: Beta-lactamase OXA-7 (Escherichia coli), P35695 (protein)
chain: MKTFAAYVITACLSSTALASSITENTFWNKEFSAEAVNGVFVLCKSSSKLACATNNLARASKEYLPASTFKIPNAIIGLETGVIKNEHQIFKWDGKPRAMKQWERDLSLRGAIQVSAVPVFQQIAREVGEVRMQKYLKKFSYGNQNISGGIDKFWLEGQLRISAVNQVEFLESLFLNKLSASKENQLIVKEALVTEAPEYLVHSKTGFSGVGTESNPGVAWWVGWVEKGAEVYFFAFNMDIDNENKLPLRKSIPTKIMASEGIIGG
For orientation: Km means the substrate concentration at which the rate is half of its maximum. In the case of B1, the Km was 34 µM in [6]; 29 µM in data set [7]; 29 µM in data set [8]; 18 µM in data set [9]; 52 µM in [10]; 34 µM in data set [11]. In addition, the Michaelis constant (Km) in data set [12] is 31 µM.

The record behind these values is ChEMBL document CHEMBL1255430, “Kinetic parameters of efflux of penicillins by the multidrug efflux transporter AcrAB-TolC of Escherichia coli” (Antimicrob Agents Chemother, 2010).
